{"source": "paper PMC12207910", "about": "(European journal of pharmaceutical sciences : official …, 2024)", "key": {"[1]": {"test_system": "human red blood cells (hRBC)", "assay": "Hemolytic activity", "format": "cell-based", "conditions": "concentration at which 50% hemolysis was observed"}, "[2]": {"test_system": "Pseudomonas aeruginosa (ATCC 10145)"}, "[3]": {"test_system": "P. aeruginosa (ATCC 27883)", "conditions": "highest MIC of three independent experiments"}, "[4]": {"test_system": "Klebsiella pneumonia (ATCC BAA-2470), carbapenem resistant", "conditions": "Carbapenem resistant strain"}, "[5]": {"test_system": "S. aureus (ATCC 29213)", "conditions": "highest MIC of three independent experiments"}, "[6]": {"test_system": "Acinetobacter baumannii (ATCC BAA1605), ciprofloxacin resistant", "conditions": "Ciprofloxacin resistant strain"}, "[7]": {"test_system": "E. coli (ATCC 25922)", "conditions": "highest MIC of three independent experiments"}, "[8]": {"test_system": "Pseudomonas aeruginosa (ATCC BAA-1744), imipenem resistant", "conditions": "Imipenem resistant strain"}, "[9]": {"test_system": "Escherichia coli (ATCC BAA-2452), NDM-1"}, "[10]": {"test_system": "E. coli (ATCC BAA-2452)", "format": "cell-based, Escherichia coli", "conditions": "E. coli (ATCC BAA-2452)"}, "[11]": {"test_system": "Klebsiella pneumonia (ATCC 13883)"}, "[12]": {"test_system": "E. coli (ATCC BAA-2452) biofilm", "assay": "Antibiofilm activity, XTT assay", "format": "cell-based, Escherichia coli", "summary_of_the_method": "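Bacterial suspensions at 5×10^5 CFU/mL in MH broth were grown 24 h at 37 °C to form biofilms, then washed twice with PBS. […] Biofilms were rewashed, then given XTT plus phenazine methosulfate for 1 h in the dark at 37 °C, and A492 was read. Percentage decrease versus untreated wells; triplicate, run twice.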"}, "[13]": {"test_system": "E. coli (ATCC 25922) and E. coli (ATCC BAA-2452)", "assay": "Resistance development study, repeated exposure", "format": "cell-based", "conditions": "E. coli strains; 18 exposures"}, "[14]": {"test_system": "human red blood cells (hRBC)", "conditions": "cited from earlier work"}, "[15]": {"test_system": "MRSA (ATCC BAA-1556)", "conditions": "cited from earlier work"}, "[16]": {"test_system": "S. aureus (ATCC 29213)", "conditions": "cited from earlier work"}, "[17]": {"test_system": "E. coli (ATCC 25922)", "conditions": "cited from earlier work"}, "[18]": {"test_system": "P. aeruginosa (ATCC 27883)", "conditions": "cited from earlier work"}}, "note": "Read-outs that look alike come from different tables or passages of the source. Non-standard residues stand in square brackets, D forms with d. Residues, ends and D or L forms follow the SMILES beside them. Dip = N[C@H](C(=O)O)C(c1ccccc1)c1ccccc1; hArg = N=C(N)NCCCC[C@H](N)C(=O)O; Agp = N=C(N)NC[C@H](N)C(=O)O"}
{"molecule": "N=C(N)NCCC[C@@H]1NC(=O)[C@H](CCCNC(=N)N)NC(=O)[C@H](CCCNC(=N)N)NC(=O)[C@H](C(c2ccccc2)c2ccccc2)NC(=O)[C@H](C(c2ccccc2)c2ccccc2)NC(=O)[C@H](Cc2c[nH]c3ccccc23)NC1=O", "note": "[1a, c[Arg-Arg-Arg-Trp-Dip-Dip]] (cyclo([Dip][Dip]RRRW))", "values": [{"measurement": "HC50", "setting": "[1]", "value": 50, "unit": "µg/mL"}]}
{"molecule": "N=C(N)NCCC[C@@H]1NC(=O)[C@H](CCCNC(=N)N)NC(=O)[C@H](C(c2ccccc2)c2ccccc2)NC(=O)[C@H](Cc2c[nH]c3ccccc23)NC(=O)[C@H](C(c2ccccc2)c2ccccc2)NC(=O)[C@H](CCCNC(=N)N)NC1=O", "note": "[1b, c[Arg-Arg-Arg-Dip-Trp-Dip]] (cyclo([Dip]RRR[Dip]W))", "values": [{"measurement": "HC50", "setting": "[1]", "value": 75, "unit": "µg/mL"}]}
{"molecule": "N=C(N)NCCC[C@@H]1NC(=O)[C@H](CCCNC(=N)N)NC(=O)[C@H](Cc2c[nH]c3ccccc23)NC(=O)[C@H](C(c2ccccc2)c2ccccc2)NC(=O)[C@H](C(c2ccccc2)c2ccccc2)NC(=O)[C@H](CCCNC(=N)N)NC1=O", "note": "[1c, c[Arg-Arg-Arg-Dip-Dip-Trp]] (cyclo([Dip][Dip]WRRR))", "values": [{"measurement": "HC50", "setting": "[1]", "value": 65, "unit": "µg/mL"}]}
{"molecule": "N=C(N)NCCC[C@@H]1NC(=O)[C@H](CCCNC(=N)N)NC(=O)[C@H](CCCNC(=N)N)NC(=O)[C@H](C(c2ccccc2)c2ccccc2)NC(=O)[C@H](C(c2ccccc2)c2ccccc2)NC(=O)[C@H](Cc2c[nH]c3ccccc23)NC(=O)[C@H](CCCNC(=N)N)NC1=O", "note": "[3a, c[Arg-Arg-Arg-Arg-Trp-Dip-Dip]] (cyclo([Dip][Dip]RRRRW))", "values": [{"measurement": "HC50", "setting": "[1]", "value": 85, "unit": "µg/mL"}]}
{"molecule": "N=C(N)NCCC[C@@H]1NC(=O)[C@H](CCCNC(=N)N)NC(=O)[C@H](Cc2c[nH]c3ccccc23)NC(=O)[C@H](C(c2ccccc2)c2ccccc2)NC(=O)[C@H](C(c2ccccc2)c2ccccc2)NC(=O)[C@H](CCCNC(=N)N)NC(=O)[C@H](CCCNC(=N)N)NC1=O", "note": "[3c, c[Arg-Arg-Arg-Arg-Dip-Dip-Trp]] (cyclo([Dip][Dip]WRRRR))", "values": [{"measurement": "HC50", "setting": "[1]", "value": 100, "unit": "µg/mL"}]}
{"molecule": "N=C(N)NCCC[C@@H]1NC(=O)[C@H](CCCNC(=N)N)NC(=O)[C@H](CCCNC(=N)N)NC(=O)[C@H](Cc2c[nH]c3ccccc23)NC(=O)[C@H](C(c2ccccc2)c2ccccc2)NC(=O)[C@H](Cc2c[nH]c3ccccc23)NC(=O)[C@H](CCCNC(=N)N)NC1=O", "note": "[5a, c[Arg-Arg-Arg-Arg-Trp-Dip-Trp]] (cyclo([Dip]WRRRRW))", "values": [{"measurement": "HC50", "setting": "[1]", "value": 220, "unit": "µg/mL"}]}
{"molecule": "CC(C)C[C@@H]1NC(=O)[C@H](C(c2ccccc2)c2ccccc2)NC(=O)[C@H](CCCNC(=N)N)NC(=O)[C@H](CCCNC(=N)N)NC(=O)[C@H](CCCNC(=N)N)NC(=O)[C@H](CCCNC(=N)N)NC(=O)[C@H](C(c2ccccc2)c2ccccc2)NC1=O", "note": "[6a, c[Arg-Arg-Arg-Arg-Dip-Leu-Dip]] (cyclo([Dip]L[Dip]RRRR))", "values": [{"measurement": "HC50", "setting": "[1]", "value": 155, "unit": "µg/mL"}]}
{"molecule": "N=C(N)NC[C@@H]1NC(=O)[C@H](CNC(=N)N)NC(=O)[C@H](CNC(=N)N)NC(=O)[C@H](C(c2ccccc2)c2ccccc2)NC(=O)[C@H](Cc2c[nH]c3ccccc23)NC(=O)[C@H](C(c2ccccc2)c2ccccc2)NC(=O)[C@H](CNC(=N)N)NC1=O", "note": "[7a, c[Agp-Agp-Agp-Agp-Dip-Trp-Dip]] (cyclo([Agp][Agp][Agp][Agp][Dip]W[Dip]))", "values": [{"measurement": "HC50", "setting": "[1]", "value": 240, "unit": "µg/mL"}]}
{"molecule": "N=C(N)NCCCC[C@@H]1NC(=O)[C@H](CCCNC(=N)N)NC(=O)[C@H](CCCCNC(=N)N)NC(=O)[C@H](C(c2ccccc2)c2ccccc2)NC(=O)[C@H](Cc2c[nH]c3ccccc23)NC(=O)[C@H](C(c2ccccc2)c2ccccc2)NC(=O)[C@H](CCCNC(=N)N)NC1=O", "note": "[7c, c[hArg-Arg-hArg-Arg-Dip-Trp-Dip]] (cyclo([Dip]W[Dip][hArg]R[hArg]R))", "values": [{"measurement": "HC50", "setting": "[1]", "value": 160, "unit": "µg/mL"}]}
{"molecule": "Polymyxin B", "values": [{"measurement": "MIC Pseudomonas aeruginosa (ATCC 10145)", "setting": "[2]", "value": 0.7, "unit": "µg/mL"}, {"measurement": "MIC P. aeruginosa (ATCC 27883)", "setting": "[3]", "value": 0.7, "unit": "µg/mL"}, {"measurement": "MIC Klebsiella pneumonia (ATCC BAA-2470)", "setting": "[4]", "value": 1.5, "unit": "µg/mL"}, {"measurement": "MIC S. aureus (ATCC 29213)", "setting": "[5]", "value": 0.7, "unit": "µg/mL"}, {"measurement": "MIC Acinetobacter baumannii (ATCC BAA1605)", "setting": "[6]", "value": 0.7, "unit": "µg/mL"}, {"measurement": "MIC E. coli (ATCC 25922)", "setting": "[7]", "value": 0.7, "unit": "µg/mL"}, {"measurement": "MIC Pseudomonas aeruginosa (ATCC BAA-1744)", "setting": "[8]", "value": 0.7, "unit": "µg/mL"}, {"measurement": "MIC Escherichia coli (ATCC BAA-2452)", "setting": "[9]", "value": 0.7, "unit": "µg/mL"}, {"measurement": "MIC CaCl2", "setting": "[10]; CaCl2 2 mM", "value": 0.7, "unit": "µg/mL"}, {"measurement": "MIC KCl", "setting": "[10]; KCl […]", "value": 0.7, "unit": "µg/mL"}, {"measurement": "MIC Control", "setting": "[10]; MH media without salt ions or serum", "value": 0.7, "unit": "µg/mL"}, {"measurement": "MIC MgCl2", "setting": "[10]; MgCl2 1 mM", "value": 1.5, "unit": "µg/mL"}, {"measurement": "MIC NH4Cl", "setting": "[10]; NH4Cl 6 mM", "value": 0.7, "unit": "µg/mL"}, {"measurement": "MIC NaCl", "setting": "[10]; NaCl 150 mM", "value": 0.7, "unit": "µg/mL"}, {"measurement": "MIC FBS (25%)", "setting": "[10]; fetal bovine serum 25%", "value": 3.1, "unit": "µg/mL"}, {"measurement": "MIC Klebsiella pneumonia (ATCC 13883)", "setting": "[11]", "value": 6.2, "unit": "µg/mL"}, {"measurement": "reduction in biofilm mass", "setting": "[12]; at 2× the MIC", "value": 61, "unit": "%"}, {"measurement": "reduction in biofilm mass", "setting": "[12]; at MIC", "value": 46, "unit": "%"}, {"measurement": "change in MIC after repeated exposure (resistance development)", "setting": "[13]", "value": "negligible changes in the MIC values"}, {"measurement": "HC50", "setting": "[1]", "value": ">500", "unit": "µg/mL"}]}
{"molecule": "c[Arg-Arg-Arg-Arg-Nal-Nal-Nal] [8b]", "values": [{"measurement": "HC50", "setting": "[14]", "value": 80, "unit": "µg/mL"}, {"measurement": "MIC MRSA (ATCC BAA-1556)", "setting": "[15]", "value": 3.1, "unit": "µg/mL"}, {"measurement": "MIC S. aureus (ATCC 29213)", "setting": "[16]", "value": 3.1, "unit": "µg/mL"}, {"measurement": "MIC E. coli (ATCC 25922)", "setting": "[17]", "value": 25, "unit": "µg/mL"}, {"measurement": "MIC P. aeruginosa (ATCC 27883)", "setting": "[18]", "value": 12.5, "unit": "µg/mL"}]}
{"molecule": "cyclo(RRRR[Dip][Dip][Dip]) [8a]", "values": [{"measurement": "HC50", "setting": "[14]", "value": 70, "unit": "µg/mL"}, {"measurement": "MIC MRSA (ATCC BAA-1556)", "setting": "[15]", "value": 3.1, "unit": "µg/mL"}, {"measurement": "MIC S. aureus (ATCC 29213)", "setting": "[16]", "value": 3.1, "unit": "µg/mL"}, {"measurement": "MIC E. coli (ATCC 25922)", "setting": "[17]", "value": 12.5, "unit": "µg/mL"}, {"measurement": "MIC P. aeruginosa (ATCC 27883)", "setting": "[18]", "value": 12.5, "unit": "µg/mL"}]}
